Experimental data published in paper PMC3018560 (Antiviral research, 2010).

Legend:
[1] = mouse; ref Alonzi et al., 2008; cited from earlier work
HIV = conditions: anti-HIV agent, patients; ref Fischl et al., 1994; cited from earlier work
[2] = human; ref Lindahl et al., 2005; cited from earlier work
[3] = test system: DENV (serotype 2, TSV01 strain); test: Dengue viremia model in AG129 mouse, plasma virus titer by plaque assay; assay type: in vivo; conditions: AG129 mice
In short: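 AG129 mice (lacking type I and type II interferon receptors), 7 to 8 weeks old, 6 per dosing group, challenged i.p. with 5×10^6 pfu/mouse. Ribavirin dosed once daily and imino sugars twice daily at 12 hr intervals for 3 consecutive days post-infection; PBS to controls. Plasma virus titer by plaque assay on blood drawn day 3. Reported as average and standard deviation; student t test versus PBS control.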

Structure (SMILES)	T1/2 [1] [h]	Antiviral efficacy in phase II clinical trial (HIV)	Systematic concentration [2]	Effect on viremia of dose increase ([3]; ribavirin dose raised from 40mg/kg to 80mg/kg)	Effect on viremia ([3]; ribavirin oral 40mg/kg once daily alone, 3 days (Fig. 5A))
CCCCN1C[C@H](O)[C@@H](O)[C@H](O)[C@H]1CO [NBDNJ]	1.34	did not demonstrate any antiviral efficacy	–	–	–
NC(=O)c1ncn([C@@H]2O[C@H](CO)[C@@H](O)[C@H]2O)n1 [ribavirin]	–	–	~ 15 μM	did not improve its antiviral effect	did not reduce viremia
